Experimental data taken from publication PMC3545439 (Investigational new drugs, 2010).
Like-named read-outs stand apart in the source and are kept apart here.

What was measured:
[1] = tested on: patients with advanced solid tumors; assay: Phase I dose escalation: toxicity; assay type: in vivo, human
Outline: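 Open-label, non-randomized 3+3 escalation in groups of 3–6, outpatient, with no intra-patient escalation. […] DLT was grade 4 hematologic or grade 3–4 non-hematologic toxicity (including diarrhea despite prophylaxis), or delay allowing fewer than 2 treatments in weeks 1–3. MTD was one level below the dose at which ≥2 patients had first-cycle DLT.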

[2] = Flavopiridol plasma pharmacokinetics in patients; assay type: in vivo, human
[3] = cited from earlier work
[4] = Vorinostat serum pharmacokinetics in patients; assay type: in vivo, human
[5] = tested on: patients; settings: PO daily × 3 days, every 14 days, with infusional fluorouracil and leucovorin; cited from earlier work
[6] = cited from earlier work; remark: listed apart in the source

| SMILES | maximum tolerated dose (MTD), flavopiridol ([1]; 21-d schedule, bolus over 1 hr days 2 and 9, with vorinostat 600 mg/d) [mg/m^2] | maximum tolerated dose (MTD), flavopiridol ([1]; 28-d schedule, split dose days 2 and 16, with vorinostat 800 mg/d) | Cmax ([2]; human, plasma, intravenous) [µM] | patients achieving flavopiridol Cmax of ≥2 μM ([2]; patients tested (20)) [%] | vorinostat level that enhances chemotherapy in vitro [3] [µM] | maximum tolerated dose (MTD) of vorinostat ([1]; 21-d schedule: days 1–3 and 8–10, with flavopiridol 60 mg/m^2 over 1 hr days 2 and 9) [mg/day] | maximum tolerated dose (MTD) of vorinostat ([1]; 28-d schedule: days 1–3 and 15–17, with split-dose flavopiridol days 2 and 16) [mg/day] | patients achieving vorinostat Cmax ≥2.5 μM ([4]; 800 mg dose level (MTD)) [%] | increase of vorinostat Cmax by flavopiridol ([4]; cycle 1 versus cycle −1, all patients, 95% CI 11%–43%) [%] | MTD of vorinostat [5] | Cmax ([6]; read-out: average Cmax, vorinostat in combination with carboplatin and paclitaxel or FOLFOX) [µM] | Cmax ([6]; standard dose 400 mg PO daily continuously) [µM] | Cmax ([6]; vorinostat 900 mg/m^2 IV daily × 3 days every 3 weeks) [µM] |
| --- | --- | --- | --- | --- | --- | --- | --- | --- | --- | --- | --- | --- | --- |
| CN1CC[C@H](c2c(O)cc(O)c3c(=O)cc(-c4ccccc4Cl)oc23)[C@H](O)C1 [flavopiridol] | 60 | 30 mg/m^2 over 30 min followed by 30 mg/m^2 over 4 h | 3.92 | 90 |  |  |  |  |  |  |  |  |  |
| O=C(CCCCCCC(=O)Nc1ccccc1)NO [vorinostat, suberoylanilide hydroxamic acid] |  |  |  |  | > 2.5 | 600 | 800 | 86 | 27 | 1,700 mg | < 2 | ~2.5 | > 30 |
